Among the data in ChEMBL document CHEMBL1240321, “Cyclostreptin binds covalently to microtubule pores and lumenal taxoid binding sites” (Nat Chem Biol, 2007) are Kd, Activity and IC50 values, retold here.

Activity calls are given as the source filed them. No cut-off for these calls is given here.

The nature of experiment [1]: Binding affinity to microtubule.
Experiment [2] in a line: Displacement of [3H]discodermolide from microtubule assessed as bound radioligand level at 20 uM treated after radioligand addition by competitive binding assay.
A short description of experiment [3]: Displacement of [3H]discodermolide from microtubule assessed as bound radioligand level at 20 uM treated before radioligand addition by competitive binding assay.
A short description of experiment [4]: Displacement of [3H]paclitaxel from microtubule assessed as bound radioligand level at 20 uM treated before radioligand addition by competitive binding assay.
Experiment [5] is described as follows: Displacement of [3H]epothilone B from microtubule assessed as bound radioligand level at 20 uM treated after radioligand addition by competitive binding assay.
The nature of experiment [6]: Displacement of [3H]epothilone B from microtubule assessed as bound radioligand level at 20 uM treated before radioligand addition by competitive binding assay.
Experiment [7] is described as follows: Displacement of [3H]paclitaxel from microtubule assessed as bound radioligand level at 20 uM treated after radioligand addition by competitive binding assay.
Experiment [8] in a line: Induction of mitotic cell cycle arrest in human A2780AD cells assessed as accumulation of cells at G2+M phase at 5 uM after 24 hrs by flow cytometry (Rvb= 20.5%). Format: functional, A2780 ADR.
The subject of the next experiment is 1A9/ptx-22. The experiment is described as follows: Cytotoxicity against human 1A9PTX22 cells at 5 uM. It is filed as functional, cell-based.
For experiment [9], the system named is A2780. The experiment is described as follows: Induction of mitotic cell cycle arrest in human A2780 cells assessed as accumulation of cells at G1/G0 phase at 5 uM after 24 hrs by flow cytometry (Rvb= 60%). It is filed as functional.
The test system of experiment [10] is A2780. The experiment is described as follows: Induction of mitotic cell cycle arrest in human A2780 cells assessed as accumulation of cells at SubG1 phase at 5 uM after 24 hrs by flow cytometry (Rvb= 2.5%). It is filed as functional.
In experiment [11] the test system is A549. The experiment is described as follows: Cytotoxicity against human A549 cells at 5 uM. Format: functional, cell-based.
The subject of experiment [12] is A2780. The experiment is described as follows: Induction of mitotic cell cycle arrest in human A2780 cells assessed as accumulation of cells at G2+M phase at 5 uM after 24 hrs by flow cytometry (Rvb= 20%). Format: functional.
The nature of experiment [13]: Induction of mitotic cell cycle arrest in human A2780AD cells assessed as accumulation of cells at SubG1 phase at 5 uM after 24 hrs by flow cytometry (Rvb= 4.1%). Format: functional, A2780 ADR.
The subject of another experiment is A2780 ADR. The experiment is described as follows: Cytotoxicity against human A2780AD cells at 5 uM. It is filed as functional, cell-based.
Experiment [14] in a line: Induction of mitotic cell cycle arrest in human A2780AD cells assessed as accumulation of cells at G1/G0 phase at 5 uM after 24 hrs by flow cytometry (Rvb= 59.2%). It is filed as functional, A2780 ADR.
Another experiment concerns 1A9/ptx-10. Briefly: Cytotoxicity against human 1A9PTX10 cells at 5 uM. It is filed as functional, cell-based.
In experiment [15] the test system is A2780. Briefly: Induction of mitotic cell cycle arrest in human A2780 cells assessed as accumulation at S phase at 5 uM after 24 hrs by flow cytometry (Rvb= 17.5%). It is filed as functional.
Experiment [16] relates to A2780. The experiment is described as follows: Cytotoxicity against human A2780 cells at 5 uM. Format: functional, cell-based.
A short description of experiment [17]: Induction of mitotic cell cycle arrest in human A2780AD cells assessed as accumulation at S phase at 5 uM after 24 hrs by flow cytometry (Rvb= 16.2%). Format: functional, A2780 ADR.
In another experiment the test system is A2780-1A9. The experiment is described as follows: Cytotoxicity against human A2780-1A9 cells at 5 uM. Format: functional, cell-based.
Experiment [18] in a line: Cytotoxicity against human A2780-1A9 cells. Format: functional, cell-based.
The test system of experiment [19] is A549. The experiment is described as follows: Cytotoxicity against human A549 cells. Format: functional, cell-based.
Experiment [20] relates to A2780. The experiment is described as follows: Cytotoxicity against human A2780 cells. Format: functional, cell-based.
Experiment [21] can be described thus: Cytotoxicity against human A2780AD cells. Format: functional, cell-based. The conditions noted are these: A2780 ADR.
For experiment [22], the system named is A2780. The experiment is described as follows: Induction of mitotic cell cycle arrest in human A2780 cells assessed as accumulation at S phase at 15 nM after 24 hrs by flow cytometry (Rvb= 17.5%). It is filed as functional.
The test system of experiment [23] is PtK2. Briefly: Induction of microtubule bundle formation in potoroo PtK2 cells at 2 uM after 7 hrs by flow cytometry. It is filed as cell-based. The conditions noted are these: Potorous tridactylus.
Experiment [24] deals with A549. Briefly: Induction of mitotic cell cycle arrest in human A549 cells assessed as accumulation of cells at G1/G0 phase at 20 nM after 24 hrs by flow cytometry (Rvb= 39.2%). Format: functional.
A short description of experiment [25]: Micronucleation in potoroo PtK2 cells at 10 uM treated for 7 hrs followed by compound washout measured after 48 hrs by flow cytometry. The conditions noted are these: Potorous tridactylus.
The nature of experiment [26]: Cytotoxicity against human 1A9PTX10 cells. It is filed as functional, cell-based. The conditions noted are these: 1A9/ptx-10.
Experiment [27] concerns A2780. Briefly: Induction of mitotic cell cycle arrest in human A2780 cells assessed as accumulation of cells at SubG1 phase at 15 nM after 24 hrs by flow cytometry (Rvb= 2.5%). It is filed as functional.
The nature of experiment [28]: Induction of micronucleation in potoroo PtK2 cells at 2 uM after 7 hrs by flow cytometry. It is filed as functional, Potorous tridactylus.
The subject of experiment [29] is PtK2. Briefly: Induction of micronucleation in potoroo PtK2 cells at 10 uM after 7 hrs by flow cytometry. The conditions noted are these: Potorous tridactylus.
The nature of experiment [30]: Induction of mitotic cell cycle arrest at G1/G0 phase in potoroo PtK2 cells 10 uM after 7 hrs by flow cytometry (Rvb= 60%). Format: functional, Potorous tridactylus.
The nature of experiment [31]: Induction of micronucleation in potoroo PtK2 cells at 5 uM after 7 hrs by flow cytometry. It is filed as functional, Potorous tridactylus.
A short description of experiment [32]: Cytotoxicity against human 1A9PTX22 cells. It is filed as functional, cell-based. The conditions noted are these: 1A9/ptx-22.
Experiment [33] deals with A549. The experiment is described as follows: Induction of mitotic cell cycle arrest in human A549 cells assessed as accumulation of cells at G2+M phase at 20 nM after 24 hrs by flow cytometry (Rvb= 19.6%). It is filed as functional.
Experiment [34] has as its system A2780. Briefly: Induction of mitotic cell cycle arrest in human A2780 cells assessed as accumulation of cells at G1/G0 phase at 15 nM after 24 hrs by flow cytometry (Rvb= 60%). Format: functional.
Experiment [35] relates to A549. The experiment is described as follows: Induction of mitotic cell cycle arrest in human A549 cells assessed as accumulation of cells at SubG1 phase at 20 nM after 24 hrs by flow cytometry (Rvb= 25%). Format: functional.
Experiment [36] concerns A2780. Briefly: Induction of mitotic cell cycle arrest in human A2780 cells assessed as accumulation of cells at G2+M phase at 15 nM after 24 hrs by flow cytometry (Rvb= 20%). It is filed as functional.
In experiment [37] the test system is PtK2. The experiment is described as follows: Displacement of Flutax-2 from microtubule in potoroo PtK2 cells at 100 uM. The conditions noted are these: Potorous tridactylus.
Experiment [38] has as its system PtK2. Briefly: Induction of microtubule bundle formation in potoroo PtK2 cells at 10 uM treated for 7 hrs followed by compound washout measured after 48 hrs. As to conditions: Potorous tridactylus.
A short description of experiment [39]: Induction of micronucleation in potoroo PtK2 cells at 10 uM after 7 hrs by flow cytometry. Format: functional, Potorous tridactylus.
The test system of experiment [40] is PtK2. Briefly: Induction of microtubule bundle formation in potoroo PtK2 cells at 5 uM after 7 hrs by flow cytometry. It is filed as cell-based. The conditions noted are these: Potorous tridactylus.
Experiment [41] can be described thus: Binding affinity to microtubule pretreated with cyclostreptin. In short, it runs like this:
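Glutaraldehyde-crosslinked microtubules (60 µM) were preincubated overnight at 22 °C with 66 µM cyclostreptin in GAB (3.4 M glycerol, 10 mM NaPi, 1 mM EGTA, 6 mM MgCl2, pH 6.7) plus 0.1 mM GTP, then dialyzed 5 h against the same buffer. Flutax-2 (50 nM) was titrated with these microtubules, and the association constant for Flutax-2 binding was calculated.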

`C/C(=C\c1csc(C)n1)[C@@H]1C[C@@H]2O[C@]2(C)CCC[C@H](C)[C@H](O)[C@@H](C)C(=O)C(C)(C)[C@@H](O)CC(=O)O1` [PATUPILONE] displayed a Kd in experiment [1] of 0.0013 µM. Besides, the Activity stood at 76% in experiment [2]; 79% in [3]; 33% in experiment [4]; 9% in experiment [5]; 9% in experiment [6]; 31% in [7].

`C=C/C=C\[C@H](C)[C@H](OC(N)=O)[C@@H](C)[C@H](O)[C@@H](C)C/C(C)=C\[C@H](C)[C@@H](O)[C@@H](C)/C=C\[C@@H](O)C[C@@H]1OC(=O)[C@H](C)[C@@H](O)[C@H]1C` [DISERMOLIDE] came in with a Kd in [1] of 0.00018 µM. Moreover, the Activity is 27% in experiment [2] and 31% in [3].

Regarding `CC1=C[C@H]2[C@@H](O)[C@H](C)[C@@H](O)[C@@H]2[C@H]2[C@@H]3[C@H]4C(=O)O[C@@H]5CC[C@@](C)(O[C@@H]4[C@@H]5C)[C@@H]3C[C@@H]12`, the Activity in experiment [8] worked out at 21.5%; in the experiment with A2780 [9] it was 58.7%; in the experiment with A2780 [10], 2.8%; in the experiment with A2780 [12] it was 16%; in [13], 2%; in [14] it was 56.9%. Moreover, the Activity in the experiment on A2780 [15] is on record as 22.5%; in [17], 19.6%. The result in the experiment on 1A9/ptx-22, with A549 [11], in the experiment on A2780 ADR, in the experiment with 1A9/ptx-10, with A2780 [16] and with A2780-1A9 was inactive.

Turning to `CC(=O)O[C@@]12CO[C@@H]1C[C@H](O)[C@@]1(C)C(=O)[C@H](O)C3=C(C)[C@@H](OC(=O)[C@H](O)[C@@H](NC(=O)OC(C)(C)C)c4ccccc4)C[C@@](O)([C@@H](OC(=O)c4ccccc4)[C@H]21)C3(C)C` [DOCETAXEL], the IC50 stood at 0.0006 µM in experiment [18], 0.0072 µM in the experiment on A549 [19], 0.0005 µM in the experiment with A2780 [20] and 0.285 µM in experiment [21].

On to `CC(=O)O[C@H]1C(=O)[C@@]2(C)[C@H]([C@H](OC(=O)c3ccccc3)[C@]3(O)C[C@H](OC(=O)[C@H](O)[C@@H](NC(=O)c4ccccc4)c4ccccc4)C(C)=C1C3(C)C)[C@]1(OC(C)=O)CO[C@@H]1C[C@@H]2O` [PACLITAXEL], for which the Activity was 7% in the experiment on A2780 [22]; 4% with PtK2 [23]; 8.4% with A549 [24]; 15.7% with A2780 [27]; 4% in experiment [28]; 4% in the experiment on PtK2 [29]. For the same compound, the Activity is reported as 50% in [30]; 4% in experiment [31]; 8.85% in the experiment on A549 [33]; 6.5% in the experiment with A2780 [34]; 36.9% in the experiment with A549 [35]; 70.8% in the experiment on A2780 [36]. The Activity (in [39]; in the experiment on PtK2 [40]) was 4% throughout. Moreover, the Activity at 10 µM in experiment [25] was 40%. Also, the IC50 is 0.03 µM in experiment [26], 0.0011 µM in experiment [18], 0.019 µM in experiment [32] and 0.9 µM in experiment [21]. Moreover, binding in experiment [1] was characterised by a dissociation constant (Kd) of 0.07 µM. Also, the outcome in the experiment with PtK2 [37] and in the experiment with PtK2 [38] was Active.

With `C/C(=C\c1csc(C)n1)[C@@H]1C[C@@H]2O[C@@H]2CCC[C@H](C)[C@H](O)[C@@H](C)C(=O)C(C)(C)[C@@H](O)CC(=O)O1` [EPOTHILONE A], the affinity in experiment [1], expressed as Kd, was 0.028 µM. The Activity is 95% in experiment [2]; 96% in experiment [3]; 49% in experiment [4]; 49% in [5]; 49% in [6]; 46% in experiment [7].

On to `CC1=C[C@H]2[C@@H](O)[C@H](C)[C@@H](O)[C@@H]2[C@H]2[C@H]3[C@@H](C[C@@H]12)[C@@]1(C)CC[C@H]2OC(=O)[C@]34O[C@@]4(O1)[C@@H]2C`, for which the outcome in the experiment on 1A9/ptx-22, with A549 [11], in the experiment on A2780 ADR, in the experiment with 1A9/ptx-10, in the experiment on A2780 [16] and in the experiment on A2780-1A9 was inactive.

`CC(=O)O[C@H]1C(=O)[C@]2(C)[C@@H](OC(=O)[C@H](C)NC(=O)c3ccc(-c4c5cc(F)c(=O)cc-5oc5cc(O)c(F)cc45)c(C(=O)O)c3)C[C@H]3OC[C@@]3(OC(C)=O)[C@H]2[C@H](OC(=O)c2ccccc2)[C@]2(O)C[C@H](OC(=O)[C@H](O)[C@@H](NC(=O)c3ccccc3)c3ccccc3)C(C)=C1C2(C)C` [FLUTAX 2] yielded a Kd in experiment [1] of 0.014 µM. Also, the result in [41] was inactive.
